Sampled rows, rich in hits. Any-hit rate of the full collection: about 1.3%.
Efflux pump inh: inhibitors of Candida antifungal efflux pumps expressed in yeast; S. cerevisiae Candida pump triplex, Nile Red efflux; AID 485275; 330,000 compounds, 0.44% hits; inhibition, % at 10 µM;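 active = plate passing quality check with inhibition over a set limit, or well fluorescence over plate mean plus 4 SD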;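 also: Nile Red retained in pooled yeast measured as flow cytometry median fluorescence; higher means more Nile Red kept so more efflux inhibition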
MT1-MMP act inh: MT1-MMP (human) activation inhibition; P50281; HT1080 RFP-PRO-GFP cells, GFP/RFP ratio fluorescence, overnight; percent of plate control window, DMSO zero; GFP/RFP ratio change, % at 20 µM; 360,000 compounds, 0.061% hits; AID 651647;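 active = GFP/RFP ratio change of at least 30% with cell ATP level not reduced by more than half and red fluorescence within 50% of control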
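Assay system: HT1080 cells carrying an RFP-PRO-GFP reporter | Dosing: Single dose of 20 µM compound, 1% DMSO final | Incubation: Cells overnight before dosing, compound overnight, 37 °C, 5% CO2 | Evaluation: GFP/RFP fluorescence ratio | Control set: DMSO and RFP-L50D-GFP cell wells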
HGIII-sPLA2 inh: Inhibits HGIII-sPLA2 liposome hydrolysis, primary screen; Q9NZ20; QFRET BODIPY PC-A2 liposome hydrolysis, fluorescence; inhibition, % at 12.2 µM; 370,000 compounds, 0.56% hits;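 active = inhibition above mean plus 3 SD of compounds lying within the high and low control bounds, cut at about 19% in these data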
Target sequence (Q9NZ20 whole entry, looked up): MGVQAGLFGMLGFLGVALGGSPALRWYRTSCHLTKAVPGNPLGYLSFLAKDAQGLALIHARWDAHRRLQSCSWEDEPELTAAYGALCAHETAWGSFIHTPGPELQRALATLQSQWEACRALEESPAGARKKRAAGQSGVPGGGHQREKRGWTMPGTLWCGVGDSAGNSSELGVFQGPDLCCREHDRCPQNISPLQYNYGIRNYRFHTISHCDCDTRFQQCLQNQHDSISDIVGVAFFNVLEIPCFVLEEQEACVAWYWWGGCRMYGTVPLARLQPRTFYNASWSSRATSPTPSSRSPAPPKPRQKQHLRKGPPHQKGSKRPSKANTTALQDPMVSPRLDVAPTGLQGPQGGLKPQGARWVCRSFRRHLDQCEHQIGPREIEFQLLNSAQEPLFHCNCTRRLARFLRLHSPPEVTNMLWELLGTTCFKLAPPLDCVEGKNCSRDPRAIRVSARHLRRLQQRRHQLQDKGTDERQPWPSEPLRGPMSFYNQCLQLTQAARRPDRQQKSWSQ
TAG inh: reduces triacylglycerol accumulation in H9c2 cells. Nile Red lipid (TAG) fluorescence; cells loaded with 200 µM oleic acid. AID 651582. 230,000 compounds, 0.66% hits. inhibition, % at 12.5 µM;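 active = pattern-corrected inhibition of lipid staining of at least 50% with the nuclear-stain viability signal not falling by more than 50%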
hGIII sPLA2 conf: human GIII-sPLA2 inhibition, confirmation | shares compounds with HGIII-sPLA2 inh | recombinant hGIII-sPLA2, BODIPY PC-A2 QFRET fluorescence | inhibition, % at 12.2 µM | 2,000 compounds, 34% hits;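 active = mean inhibition across triplicates above the hit cutoff set in the earlier primary screen, cut at about 19% in these data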
535nm interf: 535nm fluorescence interference, HGIII-sPLA2 counter-screen; shares compounds with HGIII-sPLA2 inh; BODIPY FL product fluorescence interference, QFRET; inhibition, % at 12.2 µM; 2,000 compounds, 8.5% hits; AID 743282;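 active = average inhibition above the solvent-only control mean plus 3 SD, cut at about 6% in these data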
BODIPY interf DR: 535nm optical interference dose response, HGIII-sPLA2 counter-screen | IC50, µM | 240 tested, under 10 active | shares compounds with HGIII-sPLA2 inh | BODIPY FL product fluorescence interference, cell-free;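 active = IC50 at or below 10 µM; inactive = IC50 above 10 µM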
Each line names hits and unclear results; the compound was inactive in the other large screens (follow-up assays come after a bar, where shown).

O=[N+]([O-])c1ccccc1S(=O)(=O)N/C(=N/S(=O)(=O)c1ccccc1)c1ccccc1	none
Cc1cc(C(=O)COc2ccc3ccc(=O)oc3c2)c(C)n1Cc1cccs1	HGIII-sPLA2 inh 21 | hGIII sPLA2 conf inactive | 535nm interf inactive
COc1ccc(NS(=O)(=O)c2ccc3ccccc3c2)c2ncccc12	HGIII-sPLA2 inh 28 (no result: TAG inh) | hGIII sPLA2 conf inactive | 535nm interf inactive
CCC(=O)Nc1ccc(C(=O)n2ccc(C)n2)cc1	none
Nc1[nH]n(-c2ccccc2)c(=O)c1N=Nc1ccc2c(c1)OCO2	HGIII-sPLA2 inh 21 | hGIII sPLA2 conf 27 | 535nm interf inactive
CC1=NN(S(=O)(=O)c2ccc(C)cc2)C(=O)c2ccccc2O1	none
CC1=C(C(=O)N(C)C)CC(CC(=O)NCc2cccc3ccccc23)C(=O)N1CCCN1CCCC1=O (configuration not stated)	HGIII-sPLA2 inh 21 (no result: Efflux pump inh) | hGIII sPLA2 conf inactive | 535nm interf inactive
O=C(CSc1ccc(-c2cccc([N+](=O)[O-])c2)nn1)N1CCCCCC1	none
CCOc1cccc(C2NC(=S)NC(C)=C2C(=O)Nc2ccccc2)c1 (configuration not stated)	HGIII-sPLA2 inh 24 (no result: TAG inh) | hGIII sPLA2 conf inactive | 535nm interf inactive
CCN1C(=O)[C@H]2[C@@H](c3ccc(OC)cc3)N3C(=O)CN(CCOC)C(=O)[C@@]3(Cc3ccccc3)[C@H]2C1=O	none
CCOC(=O)[C@H]1[C@H]2COc3ccccc3[C@@H]2N2C(=O)c3cc(OC)ccc3NC(=O)[C@@]12C	none (no result: Efflux pump inh)
CN1/C(=C\C(=O)c2cccnc2)C(C)(C)c2ccccc21	none
CCC1CCCCN1C(=S)NC(=O)c1cc(S(=O)(=O)N2CCOCC2)ccc1C (configuration not stated)	HGIII-sPLA2 inh 20 | hGIII sPLA2 conf inactive | 535nm interf inactive
Clc1ccc2c(c1)Nc1ccccc1CC2	HGIII-sPLA2 inh 22 | hGIII sPLA2 conf inactive | 535nm interf 8.2
O=C(CC[C@H]1O[C@@H](n2cnc3c(NC(=O)c4ccccc4)ncnc32)[C@H](O)[C@@H]1O)NCc1ccc2c(c1)OCO2	none (no result: Efflux pump inh, TAG inh)
Cc1ccc2c(c1)c(C)c(C)n2CC(O)CN1CCCCC1C (configuration not stated)	HGIII-sPLA2 inh 22 | hGIII sPLA2 conf 20 | 535nm interf inactive
CCCCOC(=O)CCN1C(=O)/C(=C2\SC(=S)N(CCC(=O)OCCCC)C2=O)SC1=S	HGIII-sPLA2 inh 22 (no result: TAG inh) | hGIII sPLA2 conf inactive | 535nm interf inactive
Cc1ccc(NC(=S)NNC(=O)Nc2ccccc2)cc1	none
COc1ccccc1N1CCN(CCN2C(=O)CC3(CCCC3)CC2=O)CC1	HGIII-sPLA2 inh 20 | hGIII sPLA2 conf inactive | 535nm interf inactive
Cc1ccn(C(=O)c2ccc(NC(=O)CC(C)C)cc2)n1	HGIII-sPLA2 inh 19 (no result: TAG inh) | hGIII sPLA2 conf inactive | 535nm interf inactive
CC(=O)Nc1ccc(S(=O)(=O)NCC(=O)NC(C)c2ccc(S(N)(=O)=O)cc2)cc1 (configuration not stated)	none
O=C(Nc1nnc(SCC(=O)N2CCCc3ccccc32)s1)c1ccc2ccccc2c1	HGIII-sPLA2 inh 20 (no result: TAG inh) | hGIII sPLA2 conf inactive | 535nm interf inactive
CCc1c(C)nc2c(-c3ccccc3)c[nH]n2c1=O	HGIII-sPLA2 inh 24 (no result: TAG inh) | hGIII sPLA2 conf 33 | 535nm interf inactive | BODIPY interf DR inactive
C=COC(=O)NC1CCc2cc(OC)c(OC)c(OC)c2-c2ccc(SC)c(=O)cc21 (configuration not stated)	none (no result: Efflux pump inh)
O=C(NNC(=S)Nc1ccc(F)cc1)c1ccccc1OC(F)F	HGIII-sPLA2 inh 21 (no result: TAG inh) | hGIII sPLA2 conf 26 | 535nm interf inactive
CCC(C)NC(=O)c1ccc(NC(=O)C2=C(C)OCCS2)cc1 (configuration not stated)	HGIII-sPLA2 inh 21 (no result: TAG inh) | hGIII sPLA2 conf inactive | 535nm interf inactive
CCOC(=O)C1=C(C)N=C2SC=C(C)N2C1c1ccc(OC)cc1 (configuration not stated)	none
COC(=O)C1CN(C2CCCC2)CCS(=O)(=O)N1Cc1ccc(F)cc1 (configuration not stated)	none (no result: Efflux pump inh, MT1-MMP act inh, TAG inh)
COc1ccc(NC(=O)NNC(=O)c2cc3ccccc3cc2O)cc1	HGIII-sPLA2 inh 22 (no result: TAG inh) | hGIII sPLA2 conf 23 | 535nm interf inactive
Cc1c(Cl)cccc1NC(=O)Cc1ccc([N+](=O)[O-])cc1	none (no result: TAG inh)
NNc1nc(-c2ccccc2)nc(-c2ccccc2)c1Br	none
COc1ccccc1N1CN(S(=O)(=O)c2ccc(C)cc2)c2nc3ccccc3nc21	none
COc1cc(C2c3cc4c(cc3OC(N3CCCC3)C2C)OCO4)cc(OC)c1O (configuration not stated)	none (no result: Efflux pump inh)
COc1ccccc1Nc1nc(-c2c(C)[nH]c3ccccc23)cs1	HGIII-sPLA2 inh 20 (no result: TAG inh) | hGIII sPLA2 conf 20 | 535nm interf 9.8
CC(COc1cccc(C#N)c1)CN1CCC(C(O)(c2ccccc2)c2ccccc2)CC1 (configuration not stated)	none (no result: Efflux pump inh, MT1-MMP act inh, TAG inh)
O=C(NNC(=O)c1cc2ccccc2cc1O)Nc1ccc(Br)cc1	HGIII-sPLA2 inh 31 (no result: TAG inh) | hGIII sPLA2 conf 31 | 535nm interf 6.2
CC(=O)Nc1ccc(-c2ccnc3c2CC(C)(C(=O)NC(C)C)O3)cc1 (configuration not stated)	HGIII-sPLA2 inh 21 (no result: Efflux pump inh) | hGIII sPLA2 conf inactive | 535nm interf inactive
COc1cc(OC)c(/C=N/n2c(C)nnc2C)c(OC)c1	none (no result: TAG inh)
O=C(NCc1cccnc1)c1csc([C@@H]2O[C@H](CO)[C@H](O)[C@H](O)[C@H]2O)n1	none (no result: Efflux pump inh)
Nc1[nH]n(-c2ccccc2)c(=O)c1N=Nc1ccc2c(c1)OCCO2	none
CCOC(=O)c1cc(N)cc([N+](=O)[O-])c1	HGIII-sPLA2 inh 23 (no result: TAG inh) | hGIII sPLA2 conf inactive | 535nm interf inactive
CCCCNc1nc2c(S(=O)(=O)c3ccccc3)nnn2c2ccccc12	HGIII-sPLA2 inh 20 | hGIII sPLA2 conf inactive | 535nm interf inactive
N#CCC(=O)N1CCN(C=O)CC1	none (no result: MT1-MMP act inh)
COc1ccc(COc2cc(-c3cccc(OC)c3)nc3ccc(NC(=O)c4ccccc4)cc23)cc1	none (no result: TAG inh)
CC1CN(C(=O)/C(C#N)=C2\N=C(NC(=O)c3ccc(F)cc3)c3ccccc32)CC(C)O1 (configuration not stated)	none
Cn1c(=O)c2cc(NC(=O)Cc3ccccc3F)ccc2n1-c1ccc(C(C)(C)C)cc1	none (no result: Efflux pump inh)
CCOc1ccc(NC(=S)Nc2ccc(OC)cc2)cc1	none
Nc1ccc2c(c1)C(=O)c1cc(N)c(Cl)cc1-2	HGIII-sPLA2 inh 29 (no result: Efflux pump inh) | hGIII sPLA2 conf 31 | 535nm interf 8.2
CN(Cc1cccnc1)C(=O)Cc1ccc(NS(=O)(=O)c2cccc(C(F)(F)F)c2)cc1	none (no result: TAG inh)
COc1ccc(OC)c2sc(NNC(=O)C3COc4ccccc4O3)nc12 (configuration not stated)	HGIII-sPLA2 inh 21 | hGIII sPLA2 conf inactive | 535nm interf inactive
COc1ccc(C(=O)Nc2cc(Cl)c(Br)cc2C(=O)O)cc1	none (no result: Efflux pump inh, MT1-MMP act inh, TAG inh)
Cc1c([N+](=O)[O-])cc(C(=O)N2CCOCC2)cc1[N+](=O)[O-]	none (no result: TAG inh)
COc1ccccc1N(CC(=O)Nc1ccc(S(=O)(=O)N2CCOCC2)cc1)S(C)(=O)=O	none (no result: TAG inh)
Cc1cccc2c1N(CCCOc1ccccc1)C(=O)C2=O	HGIII-sPLA2 inh 21 (no result: MT1-MMP act inh, TAG inh) | hGIII sPLA2 conf inactive | 535nm interf inactive
OC(c1ccccc1)c1ccccc1CN1CCCNC1=S (configuration not stated)	HGIII-sPLA2 inh 19 (no result: Efflux pump inh) | hGIII sPLA2 conf inactive | 535nm interf inactive
